The test system of test [1] is MCF7. In words: Cytotoxicity against human MCF7 cells after 24 hrs by MTT assay. Type of test: functional, cell-based. To be noted: MCF7, 24 h, in the assay text read “XTT assay” for “MTT assay”. The gist of the method: (§1)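 Cells grown in RPMI with fetal calf serum, penicillin/streptomycin, 37 °C, 5% CO2. Seeded 2 × 10^4 cells/well, then 24 h. Medium replaced with compound at 3.9–500 µg/ml (DMSO stocks diluted in medium, final DMSO under 0.1%). XTT read-out of mitochondrial activity: 3 h at 37 °C, OD 480 nm (reference 680 nm). IC50 by non-linear regression; duplicate experiments; cisplatin positive control.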

Test [2] can be described thus: Cytotoxicity against mouse NIH/3T3 cells after 24 hrs by MTT assay. The format is cell-based. The following applies: NIH3T3, 24 h, in the assay text read “XTT assay” for “MTT assay”. The gist of the method:
as §1

Test [3] concerns MCF7. Put plainly: Induction of apoptosis in human MCF7 cells assessed as viable cells level at cytotoxic IC50 level after 24 hrs by Annexin V/PI dual staining based flow cytometry (reference value: 94.36 %). Type of test: functional.
In test [4] the test system is MCF7. In words: Induction of apoptosis in human MCF7 cells assessed as early apoptotic cells level at cytotoxic IC50 level after 24 hrs by Annexin V/PI dual staining based flow cytometry (reference value: 0.46%). Type of test: functional.
Test [5] deals with MCF7. Put plainly: Induction of apoptosis in human MCF7 cells assessed as late apoptotic cells level at cytotoxic IC50 level after 24 hrs by Annexin V/PI dual staining based flow cytometry (reference value: 1.52 %). Type of test: functional.
Test [6] has as its system MCF7. In words: Induction of apoptosis in human MCF7 cells assessed as necrotic cells level at cytotoxic IC50 level after 24 hrs by Annexin V/PI dual staining based flow cytometry (reference value: 3.66 %). The format is functional.
Test [7] concerns MCF7. Put plainly: Inhibition of DNA synthesis in human MCF7 cells at 0.5 times cytotoxic IC50 level after 48 hrs by 5-bromo-20-deoxy-uridine incorporation method. The format is functional. The gist of the method: (§2)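 BrdU ELISA on MCF-7 seeded at 2 × 10^4 cells/well. Compounds given at IC50/2, IC50 and 2 × IC50 (from the XTT assay) for 24 h or 48 h. BrdU added for 2 h at 37 °C, then anti-BrdU-POD for 90 min, three PBS washes and colorimetric substrate. Untreated control absorbance set as 0% inhibition. Means of two independent experiments ± SD of four wells; cisplatin positive control.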

In test [8] the test system is MCF7. In words: Inhibition of DNA synthesis in human MCF7 cells at cytotoxic IC50 level after 48 hrs by 5-bromo-20-deoxy-uridine incorporation method. The format is functional. The gist of the method:
as §2

Test [9] deals with MCF7. In words: Inhibition of DNA synthesis in human MCF7 cells at 2 times cytotoxic IC50 level after 48 hrs by 5-bromo-20-deoxy-uridine incorporation method. The format is functional. The gist of the method:
as §2

Test [10] concerns MCF7. Put plainly: Inhibition of DNA synthesis in human MCF7 cells at 0.5 times cytotoxic IC50 level after 24 hrs by 5-bromo-20-deoxy-uridine incorporation method. The format is functional. The gist of the method: as §2
Test [11] relates to MCF7. In words: Inhibition of DNA synthesis in human MCF7 cells at cytotoxic IC50 level after 24 hrs by 5-bromo-20-deoxy-uridine incorporation method. Type of test: functional. The gist of the method:
as §2

Test [12] has as its system MCF7. Put plainly: Inhibition of DNA synthesis in human MCF7 cells at 2 times cytotoxic IC50 level after 24 hrs by 5-bromo-20-deoxy-uridine incorporation method. The format is functional. The gist of the method:
as §2

The test system of test [13] is MCF7. Put plainly: Inhibition of DNA synthesis in human MCF7 cells at 22.09 ug/ml after 48 hrs by 5-bromo-20-deoxy-uridine incorporation method. To be noted: MCF7, 48 h. Type of test: functional. The gist of the method: (§3)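 MCF-7 seeded at 2 × 10^4 cells/well and exposed to compound for 48 h at the stated concentration. BrdU added for 2 h at 37 °C, then anti-BrdU-POD for 90 min, PBS washes and colorimetric substrate. Inhibition taken relative to untreated control absorbance (set as 0%). Means of two independent experiments ± SD of four wells.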

Test [14] relates to MCF7. In words: Inhibition of DNA synthesis in human MCF7 cells at 44.18 ug/ml after 48 hrs by 5-bromo-20-deoxy-uridine incorporation method. Type of test: functional. To be noted: MCF7, 48 h. The gist of the method:
as §3

Activity calls are given as the source filed them. The rule behind the calls is not given here.

For `Cc1ccc(-c2nnc(N3CCN(C(=O)CN4CCN(c5ccc(Cl)cc5)CC4)CC3)nc2-c2ccc(C)cc2)cc1`, the IC50 in test [1] stood at 660 µM; in [2], 567 µM.

With `O=C(CN1CCN(c2ccccc2)CC1)N1CCN(c2nnc(-c3ccc(Cl)cc3)c(-c3ccc(Cl)cc3)n2)CC1`, the IC50 in test [1] and in test [2] was over 850 µM throughout.

Turning to `O=C(CN1CCN(c2ccc([N+](=O)[O-])cc2)CC1)N1CCN(c2nnc(-c3ccc(Cl)cc3)c(-c3ccc(Cl)cc3)n2)CC1`, the IC50 in [1] and in test [2] was over 790 µM in each case.

As for `COc1cccc(N2CCN(CC(=O)N3CCN(c4nnc(-c5ccc(C)cc5)c(-c5ccc(C)cc5)n4)CC3)CC2)c1`, the IC50 is 867 µM in test [1] and over 866 µM in [2].

`COc1ccccc1N1CCN(CC(=O)N2CCN(c3nnc(-c4ccc(Cl)cc4)c(-c4ccc(Cl)cc4)n3)CC2)CC1`: the results for the IC50 in [1] and in test [2] were 330 µM and 404 µM, respectively.

As to `COc1cccc(N2CCN(CC(=O)N3CCN(c4nnc(-c5ccc(Cl)cc5)c(-c5ccc(Cl)cc5)n4)CC3)CC2)c1`, the IC50 in test [1] was determined as 149 µM; in test [2], 202 µM. The Activity in test [3] amounted to 71.3%; in [4] it was 0.9%; in test [5], 3.3%; in test [6], 24.5%.

Turning to `O=C(CN1CCN(c2ccc(Cl)cc2)CC1)N1CCN(c2nnc(-c3ccccc3)c(-c3ccccc3)n2)CC1`, the figures for the IC50 in [1] and in test [2] were 56.3 µM and 113 µM, respectively. For the same compound, the “inhibition (INH)” value in [7] is recorded as 24.98%; in [8], 52.05%; in [9] it was 62.34%. Also, the Activity in test [3] is reported as 76.4%; in test [4], 2.1%; in [5], 10.3%; in test [6] it was 11.2%.

As to `O=C(CN1CCN(c2ccccc2Cl)CC1)N1CCN(c2nnc(-c3ccc(Cl)cc3)c(-c3ccc(Cl)cc3)n2)CC1`, the IC50 is 396 µM in [1] and over 803 µM in [2].

On to `COc1ccc(-c2nnc(N3CCN(C(=O)CN4CCN(c5cccc(OC)c5)CC4)CC3)nc2-c2ccc(OC)cc2)cc1`, for which the IC50 in [1] and in [2] was over 821 µM throughout.

`Cc1ccc(-c2nnc(N3CCN(C(=O)CN4CCN(c5ccccc5Cl)CC4)CC3)nc2-c2ccc(C)cc2)cc1`: the results for the IC50 in test [1] and in test [2] were 859 µM and over 859 µM, respectively.

Take `COc1ccc(-c2nnc(N3CCN(C(=O)CN4CCN(c5ccccc5)CC4)CC3)nc2-c2ccc(OC)cc2)cc1`: the IC50 in test [1] and in [2] was over 864 µM in each case.

As for `O=C(CN1CCN(c2ccccc2Cl)CC1)N1CCN(c2nnc(-c3ccccc3)c(-c3ccccc3)n2)CC1`, the values for the IC50 in test [1] and in [2] were 263 µM and 350 µM, respectively.

Take `O=C(CN1CCN(c2cccc(Cl)c2)CC1)N1CCN(c2nnc(-c3ccccc3)c(-c3ccccc3)n2)CC1`: the values for the IC50 in test [1] and in test [2] were 56.3 µM and 178 µM, respectively. For the same compound, the “inhibition (INH)” value in [10] is given as 26.06%; in test [11], 31.36%; in [12], 41.48%; in test [7], 56.59%; in test [8], 61.16%; in test [9] it was 70.18%. For the same compound, the Activity in test [3] came to 76.9%; in [4], 2.2%; in test [5], 9.4%; in test [6] it was 11.5%.

Regarding `Cc1ccc(-c2nnc(N3CCN(C(=O)CN4CCN(c5ccc([N+](=O)[O-])cc5)CC4)CC3)nc2-c2ccc(C)cc2)cc1`, the values for the IC50 in test [1] and in [2] were 845 µM and over 845 µM, respectively.

With `COc1ccccc1N1CCN(CC(=O)N2CCN(c3nnc(-c4ccc(C)cc4)c(-c4ccc(C)cc4)n3)CC2)CC1`, the IC50 in [1] was determined as 59.4 µM; in test [2] it was 133 µM. The compound also came in with an inhibition at 22.09 µg/mL in test [13] of 78.5%. The compound also had an inhibition at 44.18 µg/mL in [14] of 78.7%. The Activity in test [3] is reported as 63.4%; in [4], 2.6%; in [5] it was 5.8%; in test [6] it was 28.2%.

Consider `COc1ccccc1N1CCN(CC(=O)N2CCN(c3nnc(-c4ccccc4)c(-c4ccccc4)n3)CC2)CC1`, for which the figures for the 50% inhibitory concentration (IC50) in test [1] and in [2] were 167 µM and 444 µM, respectively. Moreover, the results for the “inhibition (INH)” value in test [10], in test [11] and in [12] were 22.44%, 76.35% and 81.61%, respectively. Further, the inhibition result in [7], in test [8] and in test [9] was “Active” in each case. For the same compound, the Activity in test [3] came to 82.5%; in test [4] it was 0%; in [5] it was 0.4%; in [6], 17.1%.

Consider `COc1cccc(N2CCN(CC(=O)N3CCN(c4nnc(-c5ccccc5)c(-c5ccccc5)n4)CC3)CC2)c1`, for which the IC50 in [1] was over 911 µM; in [2], 361 µM.

Take `COc1ccc(-c2nnc(N3CCN(C(=O)CN4CCN(c5cccc(Cl)c5)CC4)CC3)nc2-c2ccc(OC)cc2)cc1`: the IC50 in test [1] and in test [2] was over 814 µM each time.

`COc1ccc(-c2nnc(N3CCN(C(=O)CN4CCN(c5ccc([N+](=O)[O-])cc5)CC4)CC3)nc2-c2ccc(OC)cc2)cc1`: the IC50 in test [1] and in [2] was over 801 µM in each case.

For the compound `COc1ccc(N2CCN(CC(=O)N3CCN(c4nnc(-c5ccccc5)c(-c5ccccc5)n4)CC3)CC2)cc1`, the IC50 in [1] and in test [2] was over 911 µM throughout.

On to `COc1ccc(-c2nnc(N3CCN(C(=O)CN4CCN(c5ccccc5Cl)CC4)CC3)nc2-c2ccc(OC)cc2)cc1`, for which the IC50 in [1] and in test [2] was over 814 µM throughout.

As to `Cc1ccc(-c2nnc(N3CCN(C(=O)CN4CCN(c5ccccc5)CC4)CC3)nc2-c2ccc(C)cc2)cc1`, the IC50 was 914 µM in test [1] and over 914 µM in test [2].

For `COc1ccc(N2CCN(CC(=O)N3CCN(c4nnc(-c5ccc(Cl)cc5)c(-c5ccc(Cl)cc5)n4)CC3)CC2)cc1`, the IC50 in test [1] and in [2] was over 809 µM throughout.

As to `COc1ccc(-c2nnc(N3CCN(C(=O)CN4CCN(c5ccc(Cl)cc5)CC4)CC3)nc2-c2ccc(OC)cc2)cc1`, the IC50 in test [1] is 607 µM; in test [2], over 814 µM.

Take `O=C(CN1CCN(c2ccc([N+](=O)[O-])cc2)CC1)N1CCN(c2nnc(-c3ccccc3)c(-c3ccccc3)n2)CC1`: the IC50 in [1] and in [2] was over 886 µM each time.

As to `COc1ccc(-c2nnc(N3CCN(C(=O)CN4CCN(c5ccc(OC)cc5)CC4)CC3)nc2-c2ccc(OC)cc2)cc1`, the IC50 in test [1] and in test [2] was over 821 µM throughout.

With `O=C(CN1CCN(c2ccccc2)CC1)N1CCN(c2nnc(-c3ccccc3)c(-c3ccccc3)n2)CC1`, the IC50 in test [1] and in [2] was over 963 µM throughout.

Take `O=C(CN1CCN(c2ccc(Cl)cc2)CC1)N1CCN(c2nnc(-c3ccc(Cl)cc3)c(-c3ccc(Cl)cc3)n2)CC1`: the IC50 in test [1] and in [2] was over 803 µM throughout.

Take `COc1ccc(-c2nnc(N3CCN(C(=O)CN4CCN(c5ccccc5OC)CC4)CC3)nc2-c2ccc(OC)cc2)cc1`: the IC50 in [1] and in [2] was over 821 µM throughout.

With `Cc1ccc(-c2nnc(N3CCN(C(=O)CN4CCN(c5cccc(Cl)c5)CC4)CC3)nc2-c2ccc(C)cc2)cc1`, the IC50 in [1] is 797 µM; in [2], 859 µM.

On to `O=C(CN1CCN(c2cccc(Cl)c2)CC1)N1CCN(c2nnc(-c3ccc(Cl)cc3)c(-c3ccc(Cl)cc3)n2)CC1`, for which the 50% inhibitory concentration (IC50) in [1] and in test [2] was over 803 µM each time.

(Values after ChEMBL document CHEMBL3351961, “In vitro antitumor activity evaluation of some 1,2,4-triazine derivatives bearing piperazine amide moiety against breast cancer cells” (Bioorg Med Chem, 2014).)
